We go through two molecules from article PMC9827036 (Current Research in Pharmacology and Drug Discovery, 2022).

Data set [1] has as its target T1, FAK (Homo sapiens, UniProt Q05397). Nature of the data set: Western blot of FAK-Tyr-397 phosphorylation in suspended Caco-2 cells. The class given is cell-based. In a few lines:
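Caco-2 cells held in suspension on plates pre-coated with 1% heat-inactivated BSA to avoid adhesion-driven FAK activation. Treated with compound (100 pM–1000 nM) or H2O for 1 h at 37 °C, then lysed. Lysates resolved by 10% SDS-PAGE on nitrocellulose, probed for pTyr-397 FAK with total FAK as loading control. Read-out: pTyr-397/FAK fold change; n = 4–8.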
(In general: Immunoblotting shows a protein as a band on a membrane.)

Data set [2] deals with T1, FAK. Particulars: 10 nM, suspended Caco-2 cells; ref Wang et al., 2019b; cited from earlier work.
In another data set the test system is Caco-2 cells. As to conditions: in vitro; ref Wang et al., 2019b; cited from earlier work.

The structures appear in SMILES notation. Where two headings read alike, the source gives them in different places.

T1 sequence (Q05397 whole entry): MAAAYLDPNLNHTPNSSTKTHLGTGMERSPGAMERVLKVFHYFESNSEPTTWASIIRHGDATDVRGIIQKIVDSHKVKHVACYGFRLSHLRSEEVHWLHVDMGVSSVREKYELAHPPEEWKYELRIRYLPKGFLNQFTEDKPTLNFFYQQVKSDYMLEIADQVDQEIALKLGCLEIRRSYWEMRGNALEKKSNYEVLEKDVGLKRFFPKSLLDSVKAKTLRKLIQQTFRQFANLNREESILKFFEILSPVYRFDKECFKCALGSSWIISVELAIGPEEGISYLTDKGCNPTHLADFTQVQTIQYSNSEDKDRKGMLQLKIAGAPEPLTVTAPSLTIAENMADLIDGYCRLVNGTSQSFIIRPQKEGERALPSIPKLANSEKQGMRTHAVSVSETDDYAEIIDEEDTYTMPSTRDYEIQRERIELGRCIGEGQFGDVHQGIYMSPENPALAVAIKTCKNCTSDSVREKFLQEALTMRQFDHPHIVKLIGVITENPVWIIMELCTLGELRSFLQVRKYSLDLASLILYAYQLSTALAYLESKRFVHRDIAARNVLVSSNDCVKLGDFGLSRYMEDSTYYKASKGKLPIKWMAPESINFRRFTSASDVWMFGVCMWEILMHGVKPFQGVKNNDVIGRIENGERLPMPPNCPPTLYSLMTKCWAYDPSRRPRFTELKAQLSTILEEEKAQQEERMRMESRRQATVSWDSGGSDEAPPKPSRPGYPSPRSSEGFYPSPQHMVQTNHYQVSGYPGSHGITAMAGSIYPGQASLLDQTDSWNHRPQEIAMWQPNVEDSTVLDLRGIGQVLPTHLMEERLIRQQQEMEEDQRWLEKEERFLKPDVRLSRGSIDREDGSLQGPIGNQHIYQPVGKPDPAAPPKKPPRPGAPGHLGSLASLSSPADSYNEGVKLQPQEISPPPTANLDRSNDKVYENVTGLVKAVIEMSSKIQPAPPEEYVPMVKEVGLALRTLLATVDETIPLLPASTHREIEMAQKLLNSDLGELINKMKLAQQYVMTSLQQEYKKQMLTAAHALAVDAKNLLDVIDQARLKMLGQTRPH

For the molecule `CN(C)C(CNC(=O)Nc1cc(C(F)(F)F)ccc1N1CCOCC1)c1ccncc1` (stereo not shown) [M64, 1-(2-(dimethylamino)-2-(pyridin-4-yl)ethyl)-3-(2-morpholino-5-(trifluoromethyl)phenyl)urea], on FAK [1] (10–1000 nM), the FAK activation entry is on record as “did not activate FAK”.
Take `COc1ccc(C2CCCN2C(=O)Nc2cc(C(F)(F)F)ccc2N2CCOCC2)cc1` (stereo not shown) [ZN40099027]: the “FAK activation (positive control)” value at FAK [1] (100 nM, Caco-2 cells) is given as “activates FAK”. Moreover, the FAK activation on FAK [2] is listed as 14.8%. In the data set on Caco-2 cells, the “lowest concentration stimulating Caco-2 cell monolayer wound closure” value is recorded as 10 nM.
